Reference: ChEMBL document CHEMBL4725358 (J Med Chem, 2020)
Calls of active or inactive are those of the source. The rule behind the calls is not given here.

Tests used:
Format in all cases: cell-based
[1] = biological target: Putative P2Y purinoceptor 10 (Mus musculus) (UniProt Q8BFU7); assay: Agonist activity at mouse P2Y10 expressed in HEK293 cells co-transfected with AP-TGFalpha/Galphaq/i1 assessed as induction of ectodomain shedding of membrane bound AP-TGFalpha after 1 hr by p-NPP substrate based microplate reader analysis relative to positive control
Summary of the method: (§1)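 Run the same way as the GPR34 shedding assay, but with a mouse P2Y10 expression vector in HEK293 cells alongside AP-TGFα and chimeric Gα. Receptor-specific AP-TGFα release was found by subtracting the empty-vector background. EC50 and Emax came from concentration-response curves. Mean and SEM of 3−8 independent experiments.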

[2] = biological target: Probable G-protein coupled receptor 34 (Mus musculus, UniProt Q9R1K6); assay: Agonist activity at mouse GPR34 expressed in HEK293 cells co-transfected with AP-TGFalpha/Galphaq/i1 assessed as induction of ectodomain shedding of membrane bound AP-TGFalpha after 1 hr by p-NPP substrate based microplate reader analysis; conditions: read-out: EC50
Summary of the method: (§2)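 HEK293 cells transiently transfected with AP-TGFα, chimeric Gα and mouse GPR34 vectors, then treated with compound. Empty-vector cells (AP-TGFα plus chimeric Gα) served as background. Receptor-specific AP-TGFα release was taken after subtracting that background, and concentration-response curves gave EC50 and Emax. Mean and SEM of 3−8 independent experiments.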

[3] = biological target: Putative P2Y purinoceptor 10 (Mus musculus) (UniProt Q8BFU7); assay: Agonist activity at mouse P2Y10 expressed in HEK293 cells co-transfected with AP-TGFalpha/Galphaq/i1 assessed as induction of ectodomain shedding of membrane bound AP-TGFalpha after 1 hr by p-NPP substrate based microplate reader analysis relative to control; summary of the method: as §1
[4] = biological target: Probable G-protein coupled receptor 34 (Mus musculus) (UniProt Q9R1K6); assay: Agonist activity at mouse GPR34 expressed in HEK293 cells co-transfected with AP-TGFalpha/Galphaq/i1 assessed as induction of ectodomain shedding of membrane bound AP-TGFalpha after 1 hr by p-NPP substrate based microplate reader analysis relative to control; summary of the method: as §2
[5] = biological target: Putative P2Y purinoceptor 10 (Mus musculus, UniProt Q8BFU7); assay: Agonist activity at mouse P2Y10 expressed in HEK293 cells co-transfected with AP-TGFalpha/Galphaq/i1 assessed as induction of ectodomain shedding of membrane bound AP-TGFalpha after 1 hr by p-NPP substrate based microplate reader analysis; summary of the method: as §1
[6] = biological target: Probable G-protein coupled receptor 34 (Mus musculus) (UniProt Q9R1K6); assay: Agonist activity at mouse GPR34 expressed in HEK293 cells co-transfected with AP-TGFalpha/Galphaq/i1 assessed as induction of ectodomain shedding of membrane bound AP-TGFalpha after 1 hr by p-NPP substrate based microplate reader analysis relative to positive control; summary of the method: as §2

Putative P2Y purinoceptor 10, sequence (Q8BFU7 whole entry, the tested form may be a part): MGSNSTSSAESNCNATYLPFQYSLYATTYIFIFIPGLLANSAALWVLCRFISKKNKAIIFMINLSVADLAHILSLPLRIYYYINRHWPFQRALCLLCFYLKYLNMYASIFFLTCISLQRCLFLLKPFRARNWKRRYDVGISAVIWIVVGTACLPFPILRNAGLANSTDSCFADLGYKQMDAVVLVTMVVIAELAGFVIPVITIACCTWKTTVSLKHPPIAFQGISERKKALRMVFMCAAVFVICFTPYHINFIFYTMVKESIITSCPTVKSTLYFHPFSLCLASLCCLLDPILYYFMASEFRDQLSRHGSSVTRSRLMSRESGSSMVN
Putative P2Y purinoceptor 10 (Mus musculus), sequence (Q8BFU7 whole entry, the tested form may be a part): as above
Probable G-protein coupled receptor 34 (Mus musculus), sequence (Q9R1K6 whole entry, the tested form may be a part): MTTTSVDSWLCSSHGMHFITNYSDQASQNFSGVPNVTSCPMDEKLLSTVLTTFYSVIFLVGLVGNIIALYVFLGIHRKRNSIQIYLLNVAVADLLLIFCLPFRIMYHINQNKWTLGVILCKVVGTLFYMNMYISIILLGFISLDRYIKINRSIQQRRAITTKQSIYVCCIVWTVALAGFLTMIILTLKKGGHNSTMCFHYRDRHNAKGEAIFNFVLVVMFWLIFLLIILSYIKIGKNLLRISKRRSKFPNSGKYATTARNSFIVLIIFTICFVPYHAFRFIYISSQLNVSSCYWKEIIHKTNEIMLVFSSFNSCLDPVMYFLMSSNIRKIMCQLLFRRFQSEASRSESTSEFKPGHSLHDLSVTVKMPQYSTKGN
Probable G-protein coupled receptor 34, sequence (Q9R1K6 whole entry, the tested form may be a part): as above

Structure (SMILES)	fold change (FC) [1]	EC50 [2] [nM]	Emax [3]	Emax [4]	EC50 [5] [nM]	fold change (FC) ([6]; filed as agonist)	fold change (FC) ([1]; filed as agonist)	fold change (FC) [6]
CCCCCCCC/C=C\CCCCCCCC(=O)OC[C@H](COC)OP(=O)(O)OC[C@H](N)C(=O)O	inactive	620	inactive	7.5%	> 3000	0.13		
CCCCCCCC/C=C\CCCCCCCC(=O)O[C@H](COC)COP(=O)(O)OC[C@H](N)C(=O)O		160	2.5%	9.7%	70	0.52	0.0088	
N[C@@H](COP(=O)(O)OCCOC(=O)CCc1ccccc1OCc1cccc(Oc2ccccc2)c1)C(=O)O		220	20.8%	12.4%	2300	0.44	0.0013	
CCCCCCCC/C=C\CCCCCCCC(=O)O[C@H](C)COP(=O)(O)OC[C@H](N)C(=O)O		250	11.4%	6.1%	79	0.22	0.02	
CCCCCCCC/C=C\CCCCCCCC(=O)O[C@@H](C)COP(=O)(O)OC[C@H](N)C(=O)O		> 3000	11.6%	inactive	390		0.0034	inactive
CCCCCCCCCCCOc1ccccc1CCC(=O)OCCOP(=O)(O)OC[C@H](N)C(=O)O		330	12.7%	4.8%	5.7	0.12	0.32	
C[C@H](COC(=O)CCc1ccccc1OCc1cccc(Oc2ccccc2)c1)OP(=O)(O)OC[C@H](N)C(=O)O		9	13.2%	12.4%	290	11	0.0056	
CCCCCCCCCCCOc1ccccc1CCC(=O)OC1COCC[C@H]1OP(=O)(O)OC[C@H](N)C(=O)O (single isomer, unassigned)		2.9	11.4%	10%	26	32	0.039	
CCCCCCCC/C=C\CCCCCCCC(=O)OCCCCCOP(=O)(O)OC[C@H](N)C(=O)O		470	10.8%	4.6%	240	0.076	0.0061	
CCCCCCCCCCCOc1ccccc1CCC(=O)O[C@@H]1COCCC1OP(=O)(O)OC[C@H](N)C(=O)O (single isomer, unassigned)		63	12%	6.4%	840	1.3	0.0018	
CCCCCCCC/C=C\CCCCCCCC(=O)OCCCCOP(=O)(O)OC[C@H](N)C(=O)O		320	13.1%	4.4%	53	0.12	0.029	
CCCCCCCC/C=C\CCCCCCCC(=O)OCCCOP(=O)(O)OC[C@H](N)C(=O)O		540	13.7%	6.2%	20	0.12	0.11	
CCCCCCCC/C=C\CCCCCCCC(=O)OC[C@@H](COCCC)OP(=O)(O)OC[C@H](N)C(=O)O	inactive	6.1	inactive	12.2%	> 3000	17		
CCCCCCCCCCCOc1ccccc1CCC(=O)OC1COCCC1OP(=O)(O)OC[C@H](N)C(=O)O (single isomer, unassigned)		340	8.6%	3.7%	1300	0.1	0.00079	
COC[C@H](COC(=O)CCc1ccccc1OCc1cccc(Oc2ccccc2)c1)OP(=O)(O)OC[C@H](N)C(=O)O	inactive	5.7	inactive	13.5%	> 3000	21		
CCCCCCCC/C=C\CCCCCCCC(=O)OCCOP(=O)(O)OC[C@H](N)C(=O)O		> 3000	10.6%	inactive	66		0.02	inactive
C#CCOC[C@H](COC(=O)CCCCCCC/C=C\CCCCCCCC)OP(=O)(O)OC[C@H](N)C(=O)O		12	3.2%	12.6%	420	10	0.00074	
CCCCCCCCCCCOc1ccccc1CCC(=O)O[C@H]1COCC[C@@H]1OP(=O)(O)OC[C@H](N)C(=O)O		> 3000	12.4%	inactive	150		0.0085	inactive
CCCCCCCC/C=C\CCCCCCCC(=O)OC[C@@H](COCC)OP(=O)(O)OC[C@H](N)C(=O)O	inactive	3.5	inactive	12.3%	> 3000	29		
CCCCCCCC/C=C\CCCCCCCC(=O)OC[C@@H](COCc1ccccc1)OP(=O)(O)OC[C@H](N)C(=O)O		880	7.3%	9.6%	1400	0.13	0.00075	
CCCCCCCC/C=C\CCCCCCCC(=O)OC[C@@H](C)OP(=O)(O)OC[C@H](N)C(=O)O		24	12.4%	12.8%	250	4.8	0.0054	
CCCCCCCCCCCOc1ccccc1CCC(=O)O[C@@H]1CCOC[C@@H]1OP(=O)(O)OC[C@H](N)C(=O)O		220	19.3%	8.9%	1300	0.61	0.00089	
C[C@H](COP(=O)(O)OC[C@H](N)C(=O)O)OC(=O)CCc1ccccc1OCc1cccc(Oc2ccccc2)c1		6.3	13.8%	12%	170	16	0.0099	
CCCCCCCC/C=C\CCCCCCCC(=O)OC[C@@H](COC)OP(=O)(O)OC[C@H](N)C(=O)O	inactive	11	inactive	12.9%	> 3000	12		
CCCCCCCCCCCOc1ccccc1CCC(=O)O[C@H]1CCOC[C@H]1OP(=O)(O)OC[C@H](N)C(=O)O		> 3000	3.2%	inactive	420		0.0012	inactive
